Source: article PMC6457131 (AIDS (London, England), 2019)
“Also recorded” adds a separate entry of the source.

What was measured:
EcoHIV-infected mice [1] = details: cited from earlier work
[2] = Intranasal insulin pharmacokinetics in plasma, CSF and cortex; assay type: in vivo, C57BL/6 mice
EcoHIV-infected mice [3] = test: Radial arm water maze; assay type: in vivo, C57BL/6J mice
EcoHIV-infected mice [4] = test: Contextual fear conditioning; assay type: in vivo; details: 129x1/SvJ mice, 1 month after infection, during intranasal insulin treatment
EcoHIV = EcoHIV burdens in spleen cells and brain by quantitative PCR; assay type: in vivo, mice
[5] = system: MAP2 and NeuN in CA1 and CA3 regions of the hippocampus; test: Hippocampal neuronal integrity by MAP2/NeuN immunofluorescence staining; assay type: in vivo, mice
Outline: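 Brains came from 3 mice per variable after behavioural testing. After perfusion, frozen sections were immunostained for MAP2 (dendrites) and NeuN (neuronal nuclei) and imaged by confocal microscopy. Fluorescence was quantified in hippocampal CA1 and CA3.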

[6] = system: neuronal function and metabolism-related genes in the brain; assay type: in vivo, mice; details: intranasal insulin daily for 9 days
[7] = intranasal 2.4 IU; cited from earlier work
[8] = intranasal 2.4 IU/mouse, uninfected mice, n = 3-8/group, observed value, ELISA
[9] = intranasal 2.4 IU/mouse, converted with 1 μIU/ml = 0.14 pmol/l
[10] = intranasal insulin daily for 9 days, QPCR

For `[N-]=[N+]=CC(=O)CC[C@H](N)C(=O)O` [6-diazo-5-oxo-L-norleucine], the EcoHIV virus replication (EcoHIV-infected mice [1]) is given as “but not virus replication” and the “murine NCI caused by EcoHIV” value (EcoHIV-infected mice [1]) is given as “can be prevented”.

In the case of Human insulin, the “cortex insulin level above baseline” value ([2]; for 3 h following intranasal 2.4 IU/mouse) was “more than 10 fold”, the “duration of therapeutic intracerebral insulin concentrations” value ([2]; intranasal 2.4 IU/mouse) was 2 to 3 h and the “time by which insulin cleared to baseline, cortex” value ([2]; intranasal 2.4 IU/mouse) was no more than 6 h. For the same compound, the “time by which insulin cleared to baseline, plasma” value ([2]; intranasal 2.4 IU/mouse) was no more than 6 h, the “time by which insulin cleared, CSF” value ([2]; intranasal 2.4 IU/mouse) was no more than 3 h and the “Cmax, CSF” value [2, 8] was 17 μIU/ml. For the same compound, the “Cmax, plasma” value [2, 8] was 11.7 μIU/ml, the “Tmax, CSF” value [2, 8] was 1 h and the “Cmax, CSF” value [2, 9] was 2.38 pmol/L. The “Cmax, cortex” value [2, 9] was 7.42 pM, the “Cmax, plasma” value [2, 9] was 1.64 pmol/L and the “half-life of insulin in cerebrospinal fluid” value ([2]; intranasal administration to mice) was “about 2 h”. The “RAWM visible platform latency (mobility, vision, motivation)” value (EcoHIV-infected mice [3]; all mouse groups, intranasal insulin daily for 9 days) was “performed equally well”, the “day of RAWM testing at which maximum effect on working memory was reached” value (EcoHIV-infected mice [3]; infected mice, daily retention trial) was no more than 5 days and the “NCI in RAWM, 3 months after infection” value (EcoHIV-infected mice [3]; intranasal 2.4 IU/mouse daily for 9 days, started 3 months after EcoHIV infection) was “completely reversed; also recorded: fully reversible”. For the same compound, the “RAWM performance of infected animals after treatment cessation” value (EcoHIV-infected mice [3]; last 3-day average, compared with infected, continually treated animals) was “dramatically worsened”, the “contextual freezing response time of infected mice” value (EcoHIV-infected mice [4]) was “returned the freezing response time of infected mice to that of uninfected animals” and the “peripheral virus burdens after discontinuation of insulin treatment” value (EcoHIV; EcoHIV + insulin/disc group compared with untreated mice) was “significantly increased”. For the same compound, the “HIV DNA brain levels, 3 months after infection” value (EcoHIV; [10]) was “not significantly affected”, the “HIV brain burdens, 1 month after infection” value (EcoHIV; [10]) was “significantly reduced” and the “HIV levels in spleen, 1 month after infection” value (EcoHIV; [10]) was “no effect”. The “NeuN staining of neuronal cell bodies in hippocampus” value ([5]; all conditions tested) was “remained unaltered”, the “MAP2 dendrite staining in CA1 and CA3 regions of hippocampus of infected mice” value ([5]; intranasal insulin daily for 9 days, three mice per variable) was “levels similar to uninfected mice” and the “downmodulation of fourteen genes in brains of EcoHIV-infected mice” value [6] was “fully reversed”. For the same compound, the “energy metabolism in mouse brain” value [7] was “increases energy metabolism in mouse brain” and the plasma glucose levels [7] was “but not plasma glucose levels”.
